Calls of active or inactive are those of the source. The rule behind the calls is not given here.
How the values were obtained:
[1] = tested on: A-431; assay: Cytotoxicity against human A431 cells after 96 hrs by sulforhodamine B assay; assay type: functional, cell-based; settings: A-431, 96 h
How it was run: (§1)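 Human tumour cell lines in 96-well plates, exposed to test compounds for 96 h, then read by colorimetric sulforhodamine B staining. Viable cells are expressed as % of untreated controls. IC50 is taken from dose–response curves, top concentration 30 µM, as the mean of at least three independent experiments (variation generally 10%). Compounds are given as DMSO solutions or as an aqueous liposomal formulation.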

[2] = Cytotoxicity against human A253 cells after 96 hrs by sulforhodamine B assay; assay type: functional, cell-based; settings: A253, 96 h; how it was run: as §1
[3] = tested on: FaDu; assay: Cytotoxicity against human FADU cells after 96 hrs by sulforhodamine B assay; assay type: functional, cell-based; how it was run: as §1
[4] = tested on: A549; assay: Cytotoxicity against human A549 cells after 96 hrs by sulforhodamine B assay; assay type: functional, cell-based; settings: A549, 96 h; how it was run: as §1
[5] = tested on: A2780; assay: Cytotoxicity against human A2780 cells after 96 hrs by sulforhodamine B assay; assay type: functional, cell-based; settings: A2780, 96 h; how it was run: as §1
[6] = tested on: HCT-8; assay: Cytotoxicity against human HCT8 cells after 96 hrs by sulforhodamine B assay; assay type: functional, cell-based; settings: HCT-8, 96 h; how it was run: as §1
[7] = tested on: HCT-116; assay: Cytotoxicity against human HCT116 cells after 96 hrs by sulforhodamine B assay; assay type: functional, cell-based; settings: HCT-116, 96 h; how it was run: as §1
[8] = tested on: SW480; assay: Cytotoxicity against human SW480 cells after 96 hrs by sulforhodamine B assay; assay type: functional, cell-based; settings: SW480, 96 h; how it was run: as §1
[9] = tested on: 8505C; assay: Cytotoxicity against human 8505C cells after 96 hrs by sulforhodamine B assay; assay type: functional, cell-based; how it was run: as §1
[10] = tested on: SW-1736; assay: Cytotoxicity against human SW1736 cells after 96 hrs by sulforhodamine B assay; assay type: functional, cell-based; settings: SW-1736, 96 h; how it was run: as §1
[11] = tested on: MCF7; assay: Cytotoxicity against human MCF7 cells after 96 hrs by sulforhodamine B assay; assay type: functional, cell-based; settings: MCF7, 96 h; how it was run: as §1
[12] = Cytotoxicity against human liposarcoma cells after 96 hrs by sulforhodamine B assay; assay type: functional, cell-based; how it was run: as §1
[13] = tested on: 518A2; assay: Cytotoxicity against human 518A2 cells at 30 uM after 96 hrs by sulforhodamine B assay; assay type: functional, cell-based
How it was run: (§2)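 Growth inhibition at the highest tested concentration, 30 µM, after 96 h exposure in 96-well plates. Read by SRB staining as % viable cells relative to untreated controls, from at least three independent experiments.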

[14] = tested on: DLD-1; assay: Cytotoxicity against human DLD1 cells at 30 uM after 96 hrs by sulforhodamine B assay; assay type: functional, cell-based; how it was run: as §2
[15] = tested on: HT-29; assay: Cytotoxicity against human HT-29 cells at 30 uM after 96 hrs by sulforhodamine B assay; assay type: functional, cell-based; how it was run: as §2
[16] = Cytotoxicity against human 518A2 cells after 96 hrs by sulforhodamine B assay; assay type: functional, cell-based; settings: 518A2, 96 h; how it was run: as §1
[17] = tested on: HT-29; assay: Cytotoxicity against human HT-29 cells after 96 hrs by sulforhodamine B assay; assay type: functional, cell-based; settings: HT-29, 96 h; how it was run: as §1
[18] = tested on: A-431; assay: Cytotoxicity against human A431 cells at 30 uM after 96 hrs by sulforhodamine B assay; assay type: functional, cell-based; how it was run: as §2
[19] = tested on: A253; assay: Cytotoxicity against human A253 cells at 30 uM after 96 hrs by sulforhodamine B assay; assay type: functional, cell-based; how it was run: as §2
[20] = tested on: FaDu; assay: Cytotoxicity against human FADU cells at 30 uM after 96 hrs by sulforhodamine B assay; assay type: functional, cell-based; how it was run: as §2
[21] = tested on: A549; assay: Cytotoxicity against human A549 cells at 30 uM after 96 hrs by sulforhodamine B assay; assay type: functional, cell-based; how it was run: as §2
[22] = tested on: A2780; assay: Cytotoxicity against human A2780 cells at 30 uM after 96 hrs by sulforhodamine B assay; assay type: functional, cell-based; how it was run: as §2
[23] = tested on: HCT-8; assay: Cytotoxicity against human HCT8 cells at 30 uM after 96 hrs by sulforhodamine B assay; assay type: functional, cell-based; how it was run: as §2
[24] = tested on: HCT-116; assay: Cytotoxicity against human HCT116 cells at 30 uM after 96 hrs by sulforhodamine B assay; assay type: functional, cell-based; how it was run: as §2
[25] = tested on: SW480; assay: Cytotoxicity against human SW480 cells at 30 uM after 96 hrs by sulforhodamine B assay; assay type: functional, cell-based; how it was run: as §2
[26] = tested on: 8505C; assay: Cytotoxicity against human 8505C cells at 30 uM after 96 hrs by sulforhodamine B assay; assay type: functional, cell-based; how it was run: as §2
[27] = tested on: SW-1736; assay: Cytotoxicity against human SW1736 cells at 30 uM after 96 hrs by sulforhodamine B assay; assay type: functional, cell-based; how it was run: as §2
[28] = tested on: MCF7; assay: Cytotoxicity against human MCF7 cells at 30 uM after 96 hrs by sulforhodamine B assay; assay type: functional, cell-based; how it was run: as §2
[29] = species on record: Homo sapiens; assay: Cytotoxicity against human liposarcoma cells at 30 uM after 96 hrs by sulforhodamine B assay; assay type: functional, cell-based; how it was run: as §2
[30] = tested on: DLD-1; assay: Cytotoxicity against human DLD1 cells after 96 hrs by sulforhodamine B assay; assay type: functional, cell-based; settings: DLD-1, 96 h; how it was run: as §1
[31] = tested on: A2780; assay: Induction of apoptosis in human A2780 cells assessed as floating cells at IC90 concentration after 24 hrs by Trypan blue exclusion test; assay type: functional, cell-based
How it was run: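 A2780 ovarian cancer cells treated for 24 h. Floating cells are collected and scored by trypan-blue exclusion: apoptotic cells exclude the dye, necrotic cells stain blue.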

[32] = tested on: SW480; assay: Induction of apoptosis in human SW480 cells assessed as DNA ladder formation at IC90 concentration after 24 hrs by DNA gel electrophoresis analysis; assay type: functional, cell-based
How it was run: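 SW480 colon cancer cells treated for 24 h. Floating cells are collected, and DNA is analysed by gel electrophoresis for endonuclease-generated fragment laddering.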

[33] = tested on: A2780 (Homo sapiens); assay: Induction of apoptosis in human A2780 cells assessed as floating cells at IC90 concentration after 24 hrs by Trypan blue exclusion test
[34] = tested on: SW480 (Homo sapiens); assay: Induction of apoptosis in human SW480 cells assessed as DNA ladder formation at IC90 concentration after 24 hrs by DNA gel electrophoresis analysis

Compound | IC50 [1] [µM] | IC50 [2] [µM] | IC50 [3] [µM] | IC50 [4] [µM] | IC50 [5] [µM] | IC50 [6] [µM] | IC50 [7] [µM] | IC50 [8] [µM] | IC50 [9] [µM] | IC50 [10] [µM] | IC50 [11] [µM] | IC50 [12] [µM] | inhibition [14] | IC50 [16] [µM] | IC50 [17] [µM] | also measured
C=C(C)[C@@H]1CC[C@]2([C@H](O)c3cnn(C)c3C(=O)OC)CC[C@]3(C)[C@H](CC[C@@H]4[C@@]5(C)CC[C@H](OC(C)=O)C(C)(C)[C@@H]5CC[C@]43C)[C@@H]12 | 12.4 | 16 | 17.6 | 24.5 | 12.7 | 13.4 | 20.4 | 7 | 10.8 | 22.8 | 12.3 | 14.1 | inactive |  |  | inhibition [13]: inactive; inhibition [15]: inactive
C=C(C)[C@@H]1CC[C@]2([C@H](O)C#CCO)CC[C@]3(C)[C@H](CC[C@@H]4[C@@]5(C)CC[C@H](OC(C)=O)C(C)(C)[C@@H]5CC[C@]43C)[C@@H]12 | 10.5 | 10.3 | 11.2 | 11.9 | 10.4 | 11.6 | 11.3 | 6.9 | 8.4 | 11.5 | 9.9 | 11.4 | inactive | 11.9 | 11.6 | 
C=C(C)[C@@H]1CC[C@]2(C(=O)C#CC(=O)OC)CC[C@]3(C)[C@H](CC[C@@H]4[C@@]5(C)CC[C@H](OC(C)=O)C(C)(C)[C@@H]5CC[C@]43C)[C@@H]12 |  |  |  |  |  |  |  |  |  |  |  |  | inactive |  |  | inhibition [13]: inactive; inhibition [18]: inactive; inhibition [19]: inactive; inhibition [20]: inactive; inhibition [21]: inactive; inhibition [22]: inactive; inhibition [23]: inactive; inhibition [24]: inactive; inhibition [15]: inactive; inhibition [25]: inactive; inhibition [26]: inactive; inhibition [27]: inactive; inhibition [28]: inactive; inhibition [29]: inactive
C=C(C)[C@@H]1CC[C@]2(C(=O)O)CC[C@]3(C)[C@H](CC[C@@H]4[C@@]5(C)CC[C@H](O)C(C)(C)[C@@H]5CC[C@]43C)[C@@H]12 [BETULINIC ACID] |  |  |  |  | 11 |  |  |  |  |  |  | 9.7 |  |  |  | 
C=C(C)[C@@H]1CC[C@]2([C@H](O)/C=C\CO)CC[C@]3(C)[C@H](CC[C@@H]4[C@@]5(C)CC[C@H](OC(C)=O)C(C)(C)[C@@H]5CC[C@]43C)[C@@H]12 | 12.4 | 14.8 | 10.7 | 12.8 | 12.6 | 10.1 | 10.5 | 17.9 | 17.8 | 9 | 19.4 | 18.5 |  | 20.4 | 15.9 | IC50 [30]: 12.3 µM
C=C(C)[C@@H]1CC[C@]2([C@H](O)C3=C(C(=O)OC)C(C(=O)OCC)N=N3)CC[C@]3(C)[C@H](CC[C@@H]4[C@@]5(C)CC[C@H](OC(C)=O)C(C)(C)[C@@H]5CC[C@]43C)[C@@H]12 (stereo partly specified) | 7.6 | 12.5 | 9.9 | 14.8 | 9.1 | 10 | 9.8 | 7.7 | 8.9 | 16.4 | 8 | 19.9 | inactive | 21.5 | 12 | 
C=C(C)[C@@H]1CC[C@]2([C@@H]3OC(=O)C=C3N(C)C)CC[C@]3(C)[C@H](CC[C@@H]4[C@@]5(C)CC[C@H](OC(C)=O)C(C)(C)[C@@H]5CC[C@]43C)[C@@H]12 | 3.3 | 4.9 | 3.8 | 6.1 | 2.6 | 1.7 | 3.2 | 2.2 | 3.1 | 2.9 | 6.9 | 5.3 |  | 4.8 | 5.7 | IC50 [30]: 3.6 µM; Activity [31]: Active; Activity [32]: Active; Activity [33]: Active; Activity [34]: Active

Source: ChEMBL document CHEMBL1250553, “Synthesis, cytotoxicity and liposome preparation of 28-acetylenic betulin derivatives” (Bioorg Med Chem, 2010)
